According to ChEMBL document CHEMBL2157880, “Synthesis, antimycobacterial and antibacterial activity of ciprofloxacin derivatives containing a N-substituted benzyl moiety” (2012):
≈ marks a conversion by molar mass, not a printed value.

These compounds were tested on Enterococcus faecalis (assay: Antibacterial activity against Enterococcus faecalis 10-7 after 18 to 24 hrs by NCCLS method).
Assay type: functional
In short: (§1)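 Standard NCCLS (M100-S11) MIC testing against Gram-positive and Gram-negative strains. Plates were incubated at 35 °C for 18–24 h. The MIC was read as the lowest concentration giving complete inhibition of visible bacterial growth.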
`COc1ccc(OC)c(CN2CCN(c3cc4c(cc3F)c(=O)c(C(=O)O)cn4C3CC3)CC2)c1` gave an MIC of 16 µg/mL (≈ 33.2 µM).

The compounds below were run on Escherichia coli (assay: Antibacterial activity against Escherichia coli 10-2 after 18 to 24 hrs by NCCLS method).
Assay type: functional
In short: as §1
Work on `COc1ccc(OC)c(CN2CCN(c3cc4c(cc3F)c(=O)c(C(=O)O)cn4C3CC3)CC2)c1` yielded an MIC of 64 µg/mL (≈ 133 µM).

Each compound was assayed on Klebsiella pneumoniae (assay: Antibacterial activity against extended spectrum beta-lactamases producing Klebsiella pneumoniae 10-1 after 18 to 24 hrs by NCCLS method).
Assay type: functional
In short: as §1
For `COc1ccc(OC)c(CN2CCN(c3cc4c(cc3F)c(=O)c(C(=O)O)cn4C3CC3)CC2)c1`, the MIC was > 128 µg/mL.

What follows are compounds tested on Pseudomonas aeruginosa (assay: Antibacterial activity against Pseudomonas aeruginosa 10-18 after 18 to 24 hrs by NCCLS method).
Assay type: functional
In short: as §1
For `COc1ccc(OC)c(CN2CCN(c3cc4c(cc3F)c(=O)c(C(=O)O)cn4C3CC3)CC2)c1`, the MIC was 16 µg/mL (≈ 33.2 µM).

What follows are compounds tested on Escherichia coli (assay: Antibacterial activity against extended spectrum beta-lactamases producing Escherichia coli 10-2 after 18 to 24 hrs by NCCLS method).
Assay type: functional
In short: as §1
`COc1ccc(OC)c(CN2CCN(c3cc4c(cc3F)c(=O)c(C(=O)O)cn4C3CC3)CC2)c1` was tested, and the MIC was > 128 µg/mL.

These compounds were tested on Staphylococcus aureus (assay: Antibacterial activity against methicillin-sensitive Staphylococcus aureus 10-11 after 18 to 24 hrs by NCCLS method).
Assay type: functional
In short: as §1
`COc1ccc(OC)c(CN2CCN(c3cc4c(cc3F)c(=O)c(C(=O)O)cn4C3CC3)CC2)c1` gave an MIC of 0.5 µg/mL (≈ 1.04 µM).

The compounds below were run on Pseudomonas aeruginosa (assay: Antibacterial activity against Pseudomonas aeruginosa 10-5 after 18 to 24 hrs by NCCLS method).
Assay type: functional
In short: as §1
In the case of `COc1ccc(OC)c(CN2CCN(c3cc4c(cc3F)c(=O)c(C(=O)O)cn4C3CC3)CC2)c1`, the MIC is reported as 16 µg/mL (≈ 33.2 µM).

These compounds were tested on Mycobacterium tuberculosis (assay: Antimycobacterial activity against Mycobacterium tuberculosis H37Rv ATCC 27294 by microplate alamar blue assay).
Assay type: functional
In short: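 Microplate Alamar Blue fluorescence assay on strain H37Rv ATCC 27294. MIC was the lowest concentration cutting fluorescence by ≥90% against the mean of replicate bacterium-only controls.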
`COc1ccc(OC)c(CN2CCN(c3cc4c(cc3F)c(=O)c(C(=O)O)cn4C3CC3)CC2)c1` was tested, and the MIC was > 32 µg/mL.

Each compound was assayed on Staphylococcus epidermidis (assay: Antibacterial activity against methicillin-sensitive Staphylococcus epidermidis 10-11 after 18 to 24 hrs by NCCLS method).
Assay type: functional
In short: as §1
`COc1ccc(OC)c(CN2CCN(c3cc4c(cc3F)c(=O)c(C(=O)O)cn4C3CC3)CC2)c1` gave an MIC of 1 µg/mL (≈ 2.08 µM).

The compounds below were run on Enterococcus faecalis (assay: Antibacterial activity against Enterococcus faecalis 10-6 after 18 to 24 hrs by NCCLS method).
Assay type: functional
In short: as §1
With `COc1ccc(OC)c(CN2CCN(c3cc4c(cc3F)c(=O)c(C(=O)O)cn4C3CC3)CC2)c1` the MIC was 128 µg/mL (≈ 266 µM).

What follows are compounds tested on Escherichia coli (assay: Antibacterial activity against extended spectrum beta-lactamases producing Escherichia coli 10-3 after 18 to 24 hrs by NCCLS method).
Assay type: functional
In short: as §1
In the case of `COc1ccc(OC)c(CN2CCN(c3cc4c(cc3F)c(=O)c(C(=O)O)cn4C3CC3)CC2)c1`, the MIC is reported as > 128 µg/mL.

What follows are compounds tested on Staphylococcus aureus (assay: Antibacterial activity against methicillin-sensitive Staphylococcus aureus 10-14 after 18 to 24 hrs by NCCLS method).
Assay type: functional
In short: as §1
In the case of `COc1ccc(OC)c(CN2CCN(c3cc4c(cc3F)c(=O)c(C(=O)O)cn4C3CC3)CC2)c1`, the MIC is reported as 1 µg/mL (≈ 2.08 µM).

The compounds below were run on Escherichia coli (assay: Antibacterial activity against extended spectrum beta-lactamases producing Escherichia coli 10-4 after 18 to 24 hrs by NCCLS method).
Assay type: functional
In short: as §1
For `COc1ccc(OC)c(CN2CCN(c3cc4c(cc3F)c(=O)c(C(=O)O)cn4C3CC3)CC2)c1`, the MIC was > 128 µg/mL.

The compounds below were run on Staphylococcus epidermidis (assay: Antibacterial activity against methicillin-resistant Staphylococcus epidermidis 10-10 after 18 to 24 hrs by NCCLS method).
Assay type: functional
In short: (§2)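 Incubated at 35 °C for 18–24 h under NCCLS (M100-S11) standards. MIC was read as the lowest concentration giving complete inhibition of visible bacterial growth.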
In the case of `COc1ccc(OC)c(CN2CCN(c3cc4c(cc3F)c(=O)c(C(=O)O)cn4C3CC3)CC2)c1`, the MIC is reported as 16 µg/mL (≈ 33.2 µM).

The compounds below were run on Staphylococcus epidermidis (assay: Antibacterial activity against methicillin-resistant Staphylococcus epidermidis 10-13 after 18 to 24 hrs by NCCLS method).
Assay type: functional
In short: as §2
In the case of `COc1ccc(OC)c(CN2CCN(c3cc4c(cc3F)c(=O)c(C(=O)O)cn4C3CC3)CC2)c1`, the MIC is reported as 16 µg/mL (≈ 33.2 µM).

Each compound was assayed on Klebsiella pneumoniae (assay: Antibacterial activity against extended spectrum beta-lactamases producing Klebsiella pneumoniae 10-2 after 18 to 24 hrs by NCCLS method).
Assay type: functional
In short: as §1
With `COc1ccc(OC)c(CN2CCN(c3cc4c(cc3F)c(=O)c(C(=O)O)cn4C3CC3)CC2)c1` the MIC was > 128 µg/mL.

These compounds were tested on Staphylococcus aureus (assay: Antibacterial activity against methicillin-resistant Staphylococcus aureus 10-11 after 18 to 24 hrs by NCCLS method).
Assay type: functional
In short: as §2
`COc1ccc(OC)c(CN2CCN(c3cc4c(cc3F)c(=O)c(C(=O)O)cn4C3CC3)CC2)c1` was tested, and the MIC was 32 µg/mL (≈ 66.5 µM).

What follows are compounds tested on Klebsiella pneumoniae (assay: Antibacterial activity against Klebsiella pneumoniae 10-3 after 18 to 24 hrs by NCCLS method).
Assay type: functional
In short: as §1
`COc1ccc(OC)c(CN2CCN(c3cc4c(cc3F)c(=O)c(C(=O)O)cn4C3CC3)CC2)c1` gave an MIC of 16 µg/mL (≈ 33.2 µM).

Each compound was assayed on Pseudomonas aeruginosa (assay: Antibacterial activity against Pseudomonas aeruginosa 10-20 after 18 to 24 hrs by NCCLS method).
Assay type: functional
In short: as §1
Work on `COc1ccc(OC)c(CN2CCN(c3cc4c(cc3F)c(=O)c(C(=O)O)cn4C3CC3)CC2)c1` yielded an MIC of 32 µg/mL (≈ 66.5 µM).
